Columns and labels:
[1] = target: Voltage-gated inwardly rectifying potassium channel KCNH2 (Homo sapiens, UniProt Q12809)
[2] = target: Melanin-concentrating hormone receptor 1 (Homo sapiens, UniProt Q99705); test: Displacement of 125I-MCH from MCH-R1 expressed in IMR-32 cells; assay type: cell-based
[3] = target: Melanin-concentrating hormone receptor (Homo sapiens, UniProt Q969V1+Q99705); test: Inhibition of MCH-mediated calcium release in IMR-32 cells; assay type: functional, cell-based
hERG versus MCH receptor = hERG versus MCH receptor (Homo sapiens, UniProt Q12809+Q969V1); test: in vitro
[4] = target: Adenosine receptor A1 (Homo sapiens) (UniProt P30542); test: Inhibition of human adenosine A1 receptor at 10uM
[5] = target: Sodium-dependent dopamine transporter (Homo sapiens) (UniProt Q01959); test: Inhibition of human dopamine transporter at 10uM
[6] = target: Adrenergic receptor alpha-1 (Homo sapiens) (UniProt P35348+P25100+P35368); test: Inhibition of adrenergic alpha 1 receptor at 10uM; assay type: protein assay
[7] = target: Sodium-dependent noradrenaline transporter (Homo sapiens) (UniProt P23975); test: Inhibition of human norepinephrine transporter receptor at 10uM
[8] = target: Beta-2 adrenergic receptor (Homo sapiens) (UniProt P07550); test: Inhibition of adrenergic beta 2 receptor at 10uM
L-type calcium channel = L-type calcium channel (Homo sapiens, UniProt O60840+Q01668+Q13698+Q13936); test: Inhibition of L-type calcium channel at 10uM; assay type: protein assay
[9] = target: Sigma non-opioid intracellular receptor 1 (Homo sapiens) (UniProt Q99720); test: Inhibition of sigma receptor at 10uM
[10] = Inhibition of sodium channel at 10uM
[11] = target: Muscarinic acetylcholine receptor M1 (Homo sapiens) (UniProt P11229); test: Inhibition of human muscarinic M1 receptor at 10uM
[12] = target: Histamine H1 receptor (Homo sapiens) (UniProt P35367); test: Inhibition of histamine H1 receptor at 10uM
[13] = Inhibition of calcium-activated potassium (SK) channel at 10uM
[14] = target: 5-hydroxytryptamine receptor 1B (Homo sapiens) (UniProt P28222); test: Inhibition of serotonin 5HT1B receptor at 10uM
[15] = target: Histamine H2 receptor (Homo sapiens) (UniProt P25021); test: Inhibition of histamine H2 receptor at 10uM
[16] = target: Adrenergic receptor alpha-2 (Homo sapiens) (UniProt P08913+P18825+P18089); test: Inhibition of adrenergic alpha 2 receptor at 10uM; assay type: protein assay
[17] = target: 5-hydroxytryptamine receptor 2A (Homo sapiens) (UniProt P28223); test: Inhibition of human serotonin 5HT2A receptor at 10uM
[18] = target: D(1A) dopamine receptor (Homo sapiens) (UniProt P21728); test: Inhibition of human dopamine D1 receptor at 10uM
[19] = target: 5-hydroxytryptamine receptor 1A (Homo sapiens) (UniProt P08908); test: Inhibition of human serotonin 5HT1A receptor at 10uM
[20] = target: Kappa-type opioid receptor (Homo sapiens) (UniProt P41145); test: Inhibition of human kappa opioid receptor at 10uM
[21] = target: Muscarinic acetylcholine receptor M2 (Homo sapiens) (UniProt P08172); test: Inhibition of human muscarinic M2 receptor at 10uM
Cytochrome P450 3A4 = Cytochrome P450 3A4 (Homo sapiens, UniProt P08684); test: Inhibition of CYP3A4; assay type: ADME
Method in brief: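 Human hepatic microsomes; CYP3A4 activity followed as oxidation of [3H]-terfenadine. IC50 taken as the compound concentration giving competitive inhibition of this oxidation.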

Chain of Melanin-concentrating hormone receptor 1 (Q99705 whole entry): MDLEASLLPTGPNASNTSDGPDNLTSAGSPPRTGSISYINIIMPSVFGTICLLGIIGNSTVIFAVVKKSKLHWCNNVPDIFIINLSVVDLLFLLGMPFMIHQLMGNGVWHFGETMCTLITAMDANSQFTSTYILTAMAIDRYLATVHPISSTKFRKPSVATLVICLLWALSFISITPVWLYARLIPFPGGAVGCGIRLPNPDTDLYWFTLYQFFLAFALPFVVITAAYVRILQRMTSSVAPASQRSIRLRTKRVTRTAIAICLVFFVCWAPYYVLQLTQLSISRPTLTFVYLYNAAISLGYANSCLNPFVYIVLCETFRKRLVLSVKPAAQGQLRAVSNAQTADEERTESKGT
Chain of Histamine H1 receptor (Homo sapiens) (P35367 whole entry): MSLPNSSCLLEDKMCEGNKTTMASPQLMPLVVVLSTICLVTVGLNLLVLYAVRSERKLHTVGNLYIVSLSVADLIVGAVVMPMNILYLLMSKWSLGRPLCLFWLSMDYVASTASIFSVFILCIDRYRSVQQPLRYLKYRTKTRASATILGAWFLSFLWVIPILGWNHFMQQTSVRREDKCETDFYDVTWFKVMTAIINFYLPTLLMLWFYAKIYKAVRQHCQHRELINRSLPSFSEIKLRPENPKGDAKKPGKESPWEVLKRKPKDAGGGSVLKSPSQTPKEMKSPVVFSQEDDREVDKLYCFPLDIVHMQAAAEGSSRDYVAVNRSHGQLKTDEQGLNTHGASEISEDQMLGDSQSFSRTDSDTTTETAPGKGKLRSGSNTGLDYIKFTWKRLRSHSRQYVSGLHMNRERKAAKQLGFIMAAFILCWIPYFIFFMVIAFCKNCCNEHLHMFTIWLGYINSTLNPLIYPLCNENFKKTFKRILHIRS
Chain of 5-hydroxytryptamine receptor 2A (Homo sapiens) (P28223 whole entry): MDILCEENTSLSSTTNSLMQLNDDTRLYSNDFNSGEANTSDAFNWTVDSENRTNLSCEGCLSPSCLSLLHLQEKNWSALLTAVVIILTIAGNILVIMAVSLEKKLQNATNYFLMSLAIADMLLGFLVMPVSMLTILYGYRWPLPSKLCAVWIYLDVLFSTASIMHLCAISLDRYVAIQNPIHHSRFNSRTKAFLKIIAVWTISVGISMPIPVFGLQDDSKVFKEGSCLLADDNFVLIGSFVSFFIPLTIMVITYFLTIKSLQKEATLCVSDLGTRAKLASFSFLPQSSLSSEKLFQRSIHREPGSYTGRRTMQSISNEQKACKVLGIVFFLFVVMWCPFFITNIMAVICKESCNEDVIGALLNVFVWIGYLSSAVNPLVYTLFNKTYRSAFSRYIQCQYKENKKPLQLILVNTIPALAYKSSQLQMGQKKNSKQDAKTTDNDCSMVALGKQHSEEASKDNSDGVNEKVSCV
Chain of 5-hydroxytryptamine receptor 1A (Homo sapiens) (P08908 whole entry): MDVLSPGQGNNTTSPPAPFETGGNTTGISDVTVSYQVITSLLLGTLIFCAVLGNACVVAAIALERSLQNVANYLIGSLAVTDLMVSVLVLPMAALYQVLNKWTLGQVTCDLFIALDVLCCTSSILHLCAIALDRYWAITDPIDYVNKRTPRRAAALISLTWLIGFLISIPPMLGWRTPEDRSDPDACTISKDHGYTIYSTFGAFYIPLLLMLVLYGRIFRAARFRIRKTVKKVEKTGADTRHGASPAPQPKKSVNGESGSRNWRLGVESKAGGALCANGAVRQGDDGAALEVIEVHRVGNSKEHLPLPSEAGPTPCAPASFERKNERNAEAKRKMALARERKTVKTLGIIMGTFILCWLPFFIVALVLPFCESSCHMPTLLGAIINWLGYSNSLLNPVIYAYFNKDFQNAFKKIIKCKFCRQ
Chain of Kappa-type opioid receptor (Homo sapiens) (P41145 whole entry): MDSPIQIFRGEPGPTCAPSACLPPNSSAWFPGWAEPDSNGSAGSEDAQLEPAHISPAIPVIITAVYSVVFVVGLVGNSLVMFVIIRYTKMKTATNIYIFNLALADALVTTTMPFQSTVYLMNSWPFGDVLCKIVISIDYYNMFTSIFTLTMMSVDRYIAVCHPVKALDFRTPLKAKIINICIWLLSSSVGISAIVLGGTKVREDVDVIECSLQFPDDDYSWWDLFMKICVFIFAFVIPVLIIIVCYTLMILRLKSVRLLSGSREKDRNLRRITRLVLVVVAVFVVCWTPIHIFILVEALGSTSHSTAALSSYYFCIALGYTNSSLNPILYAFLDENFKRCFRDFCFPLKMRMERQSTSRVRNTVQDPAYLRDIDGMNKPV
Chain of Sodium-dependent dopamine transporter (Homo sapiens) (Q01959 whole entry): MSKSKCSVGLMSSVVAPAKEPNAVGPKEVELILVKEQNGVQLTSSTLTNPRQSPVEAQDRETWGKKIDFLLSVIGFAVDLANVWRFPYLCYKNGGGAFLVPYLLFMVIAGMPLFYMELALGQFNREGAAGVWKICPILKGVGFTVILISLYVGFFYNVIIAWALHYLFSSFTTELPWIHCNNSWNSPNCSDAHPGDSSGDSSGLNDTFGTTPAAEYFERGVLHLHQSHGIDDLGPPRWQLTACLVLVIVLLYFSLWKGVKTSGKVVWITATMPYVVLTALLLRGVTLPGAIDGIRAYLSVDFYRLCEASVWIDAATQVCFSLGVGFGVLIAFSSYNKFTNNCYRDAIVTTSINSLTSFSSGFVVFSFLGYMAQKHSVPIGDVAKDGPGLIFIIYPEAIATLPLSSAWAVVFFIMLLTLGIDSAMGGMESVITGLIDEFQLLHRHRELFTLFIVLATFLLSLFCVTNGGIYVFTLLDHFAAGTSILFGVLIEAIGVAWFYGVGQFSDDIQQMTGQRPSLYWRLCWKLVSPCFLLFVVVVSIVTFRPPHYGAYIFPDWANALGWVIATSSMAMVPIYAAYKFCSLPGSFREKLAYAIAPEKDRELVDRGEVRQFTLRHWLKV
Chain of Voltage-gated inwardly rectifying potassium channel KCNH2 (Q12809 whole entry): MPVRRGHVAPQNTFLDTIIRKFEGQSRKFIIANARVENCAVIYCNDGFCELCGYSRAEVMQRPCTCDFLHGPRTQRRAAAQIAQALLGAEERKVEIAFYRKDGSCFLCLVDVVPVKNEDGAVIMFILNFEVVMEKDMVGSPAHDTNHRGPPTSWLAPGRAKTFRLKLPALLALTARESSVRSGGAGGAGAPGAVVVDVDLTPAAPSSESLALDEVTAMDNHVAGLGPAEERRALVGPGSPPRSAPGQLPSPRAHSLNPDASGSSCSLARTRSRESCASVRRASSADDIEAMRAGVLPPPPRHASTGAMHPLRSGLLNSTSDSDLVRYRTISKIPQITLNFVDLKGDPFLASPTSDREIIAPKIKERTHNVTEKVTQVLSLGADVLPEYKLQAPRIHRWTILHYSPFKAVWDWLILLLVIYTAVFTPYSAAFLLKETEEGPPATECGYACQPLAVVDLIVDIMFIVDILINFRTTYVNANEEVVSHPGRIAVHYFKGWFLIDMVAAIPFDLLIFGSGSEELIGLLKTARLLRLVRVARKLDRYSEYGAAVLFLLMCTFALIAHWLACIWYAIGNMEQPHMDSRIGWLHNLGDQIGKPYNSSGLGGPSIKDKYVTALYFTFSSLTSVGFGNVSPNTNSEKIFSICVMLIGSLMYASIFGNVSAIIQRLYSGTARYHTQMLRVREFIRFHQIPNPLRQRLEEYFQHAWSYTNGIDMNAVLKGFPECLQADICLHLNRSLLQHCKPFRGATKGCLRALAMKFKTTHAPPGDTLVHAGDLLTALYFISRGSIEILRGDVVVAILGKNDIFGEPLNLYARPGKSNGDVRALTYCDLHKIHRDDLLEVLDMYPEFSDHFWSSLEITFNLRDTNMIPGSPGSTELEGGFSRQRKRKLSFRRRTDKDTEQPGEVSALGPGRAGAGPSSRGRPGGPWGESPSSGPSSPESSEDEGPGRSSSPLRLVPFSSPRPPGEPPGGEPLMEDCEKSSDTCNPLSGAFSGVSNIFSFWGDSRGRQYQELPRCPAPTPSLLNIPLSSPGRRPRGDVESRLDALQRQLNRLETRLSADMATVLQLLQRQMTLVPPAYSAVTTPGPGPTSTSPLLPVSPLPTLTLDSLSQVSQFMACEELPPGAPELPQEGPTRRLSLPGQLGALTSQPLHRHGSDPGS
Chain of Sodium-dependent noradrenaline transporter (Homo sapiens) (P23975 whole entry): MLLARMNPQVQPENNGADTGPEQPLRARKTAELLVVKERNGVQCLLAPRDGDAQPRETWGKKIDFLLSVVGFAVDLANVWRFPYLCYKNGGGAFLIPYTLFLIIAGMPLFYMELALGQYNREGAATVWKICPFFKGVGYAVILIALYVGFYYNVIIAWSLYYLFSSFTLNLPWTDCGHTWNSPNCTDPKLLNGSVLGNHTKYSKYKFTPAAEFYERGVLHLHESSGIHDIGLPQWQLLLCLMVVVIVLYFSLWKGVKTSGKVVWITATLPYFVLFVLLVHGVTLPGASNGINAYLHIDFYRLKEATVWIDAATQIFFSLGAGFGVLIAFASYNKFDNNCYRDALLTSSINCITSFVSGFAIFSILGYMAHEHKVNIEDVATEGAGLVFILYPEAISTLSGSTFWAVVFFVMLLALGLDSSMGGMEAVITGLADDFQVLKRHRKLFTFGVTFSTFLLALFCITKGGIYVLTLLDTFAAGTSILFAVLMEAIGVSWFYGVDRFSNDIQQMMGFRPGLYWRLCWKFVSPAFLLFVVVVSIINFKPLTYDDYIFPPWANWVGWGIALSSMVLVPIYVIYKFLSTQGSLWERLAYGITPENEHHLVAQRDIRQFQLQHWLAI
Chain of Sigma non-opioid intracellular receptor 1 (Homo sapiens) (Q99720 whole entry): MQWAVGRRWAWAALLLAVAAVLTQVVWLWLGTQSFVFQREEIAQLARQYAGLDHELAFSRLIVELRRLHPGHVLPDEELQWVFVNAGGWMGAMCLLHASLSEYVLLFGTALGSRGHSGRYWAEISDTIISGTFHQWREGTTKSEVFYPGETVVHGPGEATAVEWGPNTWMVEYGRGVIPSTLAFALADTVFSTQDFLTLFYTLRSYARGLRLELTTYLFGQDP

For CCc1nc2ccc(CN3CCC(NC(=O)c4cc(=O)c5ccc(F)cc5o4)CC3)cc2o1, the IC50 [1] was 26700 nM, the IC50 [2] was 1270 nM and the IC50 [3] was greater than 10000 nM. The selectivity ratio (hERG versus MCH receptor) was 2.
O=C1COc2cc(CN3CCC(NC(=O)c4cc(=O)c5ccc(F)cc5o4)CC3)ccc2N1 gave an IC50 [2] of 166 nM and an IC50 [3] of 2410 nM.
For CC(=O)Nc1cccc(CN2CCC(NC(=O)c3cc(=O)c4ccc(F)cc4o3)CC2)c1, the IC50 [2] was 47 nM and the IC50 [3] was 551 nM.
O=C(NC1CCN(Cc2ccc3oc(=O)[nH]c3c2)CC1)c1cc(=O)c2ccc(F)cc2o1 gave an IC50 [2] of 43 nM and an IC50 [3] of 569 nM.
For O=C(NC1CCN(Cc2ccc3ccc(=O)oc3c2)CC1)c1cc(=O)c2ccc(F)cc2o1, the inhibition [4] was 11%, the inhibition [5] was 67% and the inhibition [6] was 13%. The inhibition [7] was 45%, the inhibition [8] was 16% and the inhibition at 10 µM (L-type calcium channel) was 10%. The inhibition [9] was 37%, the inhibition [10] was 72% and the inhibition [11] was 16%. The inhibition [12] was 36%, the inhibition [13] was 17% and the inhibition [14] was 5%. For the same molecule, the IC50 [2] was 1 nM, the inhibition [15] was 21% and the inhibition [16] was 28%. The inhibition [17] was -10%, the IC50 [3] was 46 nM and the inhibition [18] was 7%. For the same molecule, the inhibition [19] was 25%, the inhibition [20] was 43% and the inhibition [21] was 15%.
O=C(NC1CCN(Cc2ccc3cc[nH]c3c2)CC1)c1cc(=O)c2ccc(F)cc2o1 gave an IC50 [2] of 5 nM and an IC50 [3] of 66 nM.
For O=C(NC1CCN(Cc2ccc3ncoc3c2)CC1)c1cc(=O)c2ccc(F)cc2o1, the IC50 [2] was 10 nM and the IC50 [3] was 106 nM.
Molecule O=C(NC1CCN(Cc2ccc3c(c2)OCO3)CC1)c1cc(=O)c2ccc(F)cc2o1 has an inhibition [4] of 8%, an inhibition [5] of 26% and an inhibition [6] of 32%. The inhibition [7] was 48%, the inhibition [8] was 21% and the inhibition at 10 µM (L-type calcium channel) was 31%. The inhibition [9] was 104%, the inhibition [11] was 55% and the inhibition [12] was 65%. It also gave an inhibition [14] of -6%, an inhibition [15] of 16% and an IC50 (Cytochrome P450 3A4) of 23500 nM. For the same molecule, the inhibition [16] was 18%, the inhibition [17] was 17% and the inhibition [18] was 43%. The inhibition [19] was 48%, the inhibition [20] was 66% and the inhibition [21] was 42%.
Cn1c(=O)ccc2ccc(CN3CCC(NC(=O)c4cc(=O)c5ccc(F)cc5o4)CC3)cc21 showed an IC50 [1] of 47400 nM, an IC50 [2] of 3 nM and an IC50 [3] of 44 nM. For the same molecule, the selectivity ratio (hERG versus MCH receptor) was 1030.
CC(=O)Nc1ccc(CN2CCC(NC(=O)c3cc(=O)c4ccc(F)cc4o3)CC2)cc1 gave an IC50 [3] greater than 10000 nM.

— ChEMBL document CHEMBL1137588, “An evaluation of 3,4-methylenedioxy phenyl replacements in the aminopiperidine chromone class of MCHr1 antagonists” (Bioorg Med Chem Lett, 2007)
